For assay [1], the system named is Leishmania donovani. Briefly: Growth inhibition of wild type Leishmania donovani AG83 promastigotes after 72 hrs by MTT method. The note with it: AG83, 72 h.
For assay [2], the system named is Leishmania donovani. Nature of the assay: Reversal of growth inhibition of Leishmania donovani promastigotes at 50 uM after 48 hrs of 1 mM spermidine treatment. It is filed as functional, organism-based. The essentials: (§1)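 Promastigotes grown at 22°C in M-199 (Hanks' salts, 25 mM HEPES, 10% FBS, 100 µg/ml gentamicin) with 50 µM drug. 1 mM putrescine or spermidine was added after 24 h or 48 h of treatment. Growth was followed over 120 h by hemocytometer counts every 24 h. Mean ± SD of three determinations.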

For assay [3], the system named is Leishmania donovani. Nature of the assay: Reduction of putrescine level in Leishmania donovani promastigotes at 50 uM for after 48 hrs relative to control. Further details: scale not given: the % may be the effect or the level left. The class given is functional. The method, boiled down:
(§2)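 Log-phase promastigotes (1 x 10^7) were exposed 48 h and pelleted at 2,000 x g, 4°C. Acid extracts were dansyl-chloride derivatized before column and analysed by C18 reversed-phase HPLC. Values are vs untreated controls, mean ± SD (n = 3), Student's t test, P < 0.05.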

The subject of assay [4] is Leishmania donovani. Nature of the assay: Reversal of growth inhibition of Leishmania donovani promastigotes at 50uM after 24 hrs of 1 mM putrescine treatment. The class given is functional, organism-based. The essentials:
as §1

The test system of assay [5] is Leishmania donovani. Nature of the assay: Growth inhibition of Leishmania donovani AG83 amastigotes transfected with episomal ODC gene construct overproducing ODC. The class given is functional, organism-based.
The subject of the next assay is J774.A1. Briefly: Growth inhibition of J774A.1 macrophage cells after 24 hrs by MTT method. It is filed as functional, cell-based. The note with it: Mus musculus, J774.A1, 24 h. The essentials:
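J774A.1 murine macrophages kept at 37°C in RPMI 1640 with 10% FBS. Viability was read 24 h after drug addition.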
(Tetrazolium assays rely on reduction of a dye to a coloured formazan, in cell work by metabolically active cells.)

Assay [6] deals with Leishmania donovani. Briefly: Growth inhibition of Leishmania donovani amastigotes S1 LV patient isolate in J774A.1 cells after 5 days. It is filed as functional, organism-based. The note with it: J774.A1, 120 h. The essentials: (§3)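 J774A.1 murine macrophages kept at 37°C in RPMI 1640 with 10% FBS. 1 x 10^5 cells per well were infected with 1 x 10^6 stationary-phase luciferase-expressing (pGL-NEO LUC) promastigotes in M-199 with 10% FBS. Free parasites were washed off after 3 h, then drug was added at a range of concentrations for 5 days. Luciferase was read from washed adherent macrophages, and IC50 was taken from a concentration vs RLU plot.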

For assay [7], the system named is Leishmania donovani. Briefly: Reversal of growth inhibition of Leishmania donovani promastigotes at 50 uM after 24 hrs of 1 mM spermidine treatment. The class given is functional, organism-based. The method, boiled down: as §1
In assay [8] the test system is Leishmania donovani. Briefly: Growth inhibition of Leishmania donovani SAG-resistant R2 LV patient isolate amastigotes in J774A.1 cells after 5 days. It is filed as functional, organism-based. The note with it: J774.A1, 120 h. The essentials:
as §3

The subject of assay [9] is Leishmania donovani. Briefly: Growth inhibition of wild type Leishmania donovani AG83 amastigotes in J774A.1 after 5 days by luciferase reporter assay. The note with it: AG83, J774.A1, 120 h. On the technique in general: Reporter assays use an easily measured gene product as a stand-in for the process of interest.
The test system of assay [10] is Leishmania donovani. Nature of the assay: Growth inhibition of Leishmania donovani SAG-resistant R2 LV patient isolate promastigotes in J774A.1 cells after 5 days. The class given is functional, organism-based.
The test system of assay [11] is Leishmania donovani. Nature of the assay: Growth inhibition of Leishmania donovani SAG-resistant GE1 LV patient isolate amastigotes in J774A.1 cells after 5 days. It is filed as functional, organism-based. The note with it: J774.A1, 120 h. The method, boiled down: as §3
The test system of assay [12] is Leishmania donovani. Briefly: Reduction of spermidine level in Leishmania donovani promastigotes at 50 uM after 48 hrs relative to control. It is filed as functional. The arrangement: scale not given: the % may be the effect or the level left. The essentials:
as §2

Assay [13] concerns the target T1, Ornithine decarboxylase (Leishmania donovani) (UniProt P27116).
T1 sequence (whole entry): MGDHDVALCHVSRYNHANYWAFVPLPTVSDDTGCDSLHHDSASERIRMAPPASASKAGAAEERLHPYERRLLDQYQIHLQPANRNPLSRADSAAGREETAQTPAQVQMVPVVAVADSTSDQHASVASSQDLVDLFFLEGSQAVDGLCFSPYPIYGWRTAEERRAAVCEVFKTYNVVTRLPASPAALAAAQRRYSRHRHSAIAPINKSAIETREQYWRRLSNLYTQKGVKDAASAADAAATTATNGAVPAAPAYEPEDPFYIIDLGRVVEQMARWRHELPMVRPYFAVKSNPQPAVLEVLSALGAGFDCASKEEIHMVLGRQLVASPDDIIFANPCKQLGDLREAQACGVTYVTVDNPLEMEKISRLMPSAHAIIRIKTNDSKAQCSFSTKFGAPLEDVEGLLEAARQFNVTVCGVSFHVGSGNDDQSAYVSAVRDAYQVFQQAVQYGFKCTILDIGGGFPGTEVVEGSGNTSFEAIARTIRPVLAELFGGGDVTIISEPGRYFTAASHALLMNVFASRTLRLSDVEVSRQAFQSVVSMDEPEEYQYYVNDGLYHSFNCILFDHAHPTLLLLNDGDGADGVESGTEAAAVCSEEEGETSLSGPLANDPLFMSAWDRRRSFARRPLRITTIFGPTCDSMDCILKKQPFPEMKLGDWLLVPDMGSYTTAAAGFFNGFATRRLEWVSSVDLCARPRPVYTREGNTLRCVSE
Briefly: Inhibition of ODC in Leishmania donovani promastigotes at 50 uM after 48 hrs. The method, boiled down: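 Late-log promastigotes (1 x 10^7) were treated 48 h, then washed in PBS and freeze-thaw lysed in 50 mM Tris-HCl pH 7.5, 10 µM EDTA, 2.5 mM DTT. Released 14CO2 is expressed as nmol CO2/mg protein/h (Bradford). Mean ± SD, n = 3.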

The subject of assay [14] is Leishmania donovani. Briefly: Growth inhibition of Leishmania donovani promastigotes S1 LV patient isolate in J774A.1 cells after 5 days. The class given is functional, organism-based.
The subject of assay [15] is Leishmania donovani. Briefly: Growth inhibition of Leishmania donovani SAG-resistant R1 LV patient isolate amastigotes in J774A.1 cells after 5 days. It is filed as functional, organism-based. The note with it: J774.A1, 120 h. The essentials: as §3
Assay [16] concerns Leishmania donovani. Briefly: Growth inhibition of Leishmania donovani SAG-resistant R1 LV patient isolate promastigotes in J774A.1 cells after 5 days. The class given is functional, organism-based.
The subject of assay [17] is Leishmania donovani. Briefly: Growth inhibition of Leishmania donovani SAG-resistant GE1 LV patient isolate promastigotes in J774A.1 cells after 5 days. The class given is functional, organism-based.
Assay [18] relates to Leishmania donovani. Nature of the assay: Reversal of growth inhibition of Leishmania donovani promastigotes at 50uM after 48 hrs of 1 mM putrescine treatment. It is filed as functional, organism-based. The method, boiled down: as §1
Assay [19] has as its system Leishmania donovani. Nature of the assay: Reduction of trypanothione level in Leishmania donovani promastigotes at 50 uM after 48 hrs relative to control. It is filed as functional. Further details: scale not given: the % may be the effect or the level left. The essentials: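 Log-phase promastigotes were treated 48 h before harvest, compared with untreated controls. Mean ± SD, n = 3, Student's t test.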

The test system of assay [20] is Leishmania donovani. Nature of the assay: Growth inhibition of Leishmania donovani AG83 promastigotes transfected with episomal ODC gene construct overproducing ODC. The class given is functional, organism-based. The essentials:
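Late-log-phase promastigotes, cultured at 22°C in M-199 (Hanks' salts, 25 mM HEPES, 10% FBS, gentamicin), were exposed to drug for 72 h. MTT was then added for 4 h, the reaction was stopped with acidic isopropanol, and absorbance was read at 570 nm to give IC50. Two or more independent experiments were run in triplicate.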

pIC50: −log10 of the molar value. Calls of active or inactive are those of the source. No cut-off for these calls is given here. Some results are limits rather than exact numbers.

As for `NCCCON`, the pIC50 – broadly, the negative decadic logarithm of the IC50, by convention in mol/L – is 4.38 with Leishmania donovani [1]; less than 4.00 in the assay on Leishmania donovani [5]; less than 3.70 in the assay on J774.A1; 5.00 in the assay with Leishmania donovani [6]; less than 3.70 with Leishmania donovani [8]; 5.30 in the assay with Leishmania donovani [9]. Besides, the pIC50 was 4.34 in the assay with Leishmania donovani [10]; less than 3.70 with Leishmania donovani [11]; 4.72 in the assay on Leishmania donovani [14]; less than 3.70 in the assay with Leishmania donovani [15]; less than 3.40 in the assay with Leishmania donovani [16]; less than 3.40 in the assay with Leishmania donovani [17]. The compound also gave a negative-log IC50 (pIC50) in the assay on Leishmania donovani [20] of 3.81. The outcome in the assay with Leishmania donovani [2], in the assay on Leishmania donovani [4], in the assay with Leishmania donovani [7] and with Leishmania donovani [18] was Active. The Activity with Leishmania donovani [3] is reported as 70%; with Leishmania donovani [12], 44%; in the assay on Leishmania donovani [19], 79%. Further, in assay [13], the inhibition – broadly, the relative decrease from the control value, in per cent – came to 76%.
Take `NCCCC(N)(C(=O)O)C(F)F` (stereo not drawn) [EFLORNITHINE]: the negative-log IC50 (pIC50) is less than 2.00 in the assay on Leishmania donovani [1] and 4.30 with Leishmania donovani [9].

The record behind these values is ChEMBL document CHEMBL1142176, “Antileishmanial effect of 3-aminooxy-1-aminopropane is due to polyamine depletion” (Antimicrob Agents Chemother, 2007).
